# How the values were obtained:
# Assay type in all cases: functional
# [1] = system: Mycobacterium tuberculosis; assay: Antitubercular activity against INH-resistant Mycobacterium tuberculosis Spec.800 harboring InhA promoter mutation assessed as inhibition of microbial growth incubated for 1 week by MABA method; conditions: time 1 weeks
# How it was run: (§1)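 Microplate Alamar Blue assay in Middlebrook 7H9 broth with 10% OADC. Inoculum from fresh LJ culture was adjusted to McFarland 1 and diluted 1:20. DMSO stocks were two-fold serially diluted to final 0.125–512 µg/ml, with growth and sterile controls. Plates ran 1 week at 37 °C, then Alamar blue was added for 24 h. MIC is the lowest concentration preventing the blue-to-pink change.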
# [2] = system: Mycobacterium tuberculosis; assay: Antitubercular activity against PAS/INH/EMB/RMP-resistant Mycobacterium tuberculosis Spec.210 assessed as inhibition of microbial growth incubated for 1 week by MABA method; conditions: Mycobacterium tuberculosis, 210, 168 h; time 1 weeks; how it was run: as §1
# [3] = system: Mycobacterium tuberculosis; assay: Antitubercular activity against PAS/INH/EMB/RMP-resistant Mycobacterium tuberculosis Spec.210 assessed as inhibition of microbial growth by classical test tube method
# How it was run: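 Classical test-tube serial dilution in Youmans' modified Proskauer–Beck liquid medium with 10% bovine serum. Inoculum came from 14-day-old cultures. Compounds were given as DMSO solutions (stock 10 mg/ml), diluted geometrically in medium to 3.1–100 µg/ml, and incubated at 37 °C. MIC is the minimum concentration inhibiting growth relative to a no-compound control.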
# [4] = system: Mycobacterium tuberculosis; assay: Potency index, Ratio of streptomycin MIC to test compound MIC for antitubercular activity against PAS/INH/EMB/RMP-resistant Mycobacterium tuberculosis Spec.210 assessed as inhibition of microbial growth incubated for 1 week by MABA method; conditions: time 1 weeks
# [5] = system: Mycobacterium tuberculosis; assay: Potency index, Ratio of isoniazid MIC to test compound MIC for antitubercular activity against PAS/INH/EMB/RMP-resistant Mycobacterium tuberculosis Spec.210 assessed as inhibition of microbial growth incubated for 1 week by MABA method; conditions: time 1 weeks
# [6] = system: Mycobacterium tuberculosis; assay: Potency index, Ratio of rifampicin MIC to test compound MIC for antitubercular activity against PAS/INH/EMB/RMP-resistant Mycobacterium tuberculosis Spec.210 assessed as inhibition of microbial growth incubated for 1 week by MABA method; conditions: time 1 weeks
# [7] = system: Mycobacterium tuberculosis; assay: Potency index, Ratio of ethambutol MIC to test compound MIC for antitubercular activity against PAS/INH/EMB/RMP-resistant Mycobacterium tuberculosis Spec.210 assessed as inhibition of microbial growth incubated for 1 week by MABA method; conditions: time 1 weeks
Compound,MIC [1],MIC [2],MIC [3],Ratio [4],Ratio [5],Ratio [6],Ratio [7]
COc1ccc(-n2nnnc2Nc2ccc(Cl)cc2)cc1,256 µg/mL,16 µg/mL,,,,,
NNC(=O)c1ccncc1 [ISONIAZID],2 µg/mL,16 µg/mL,12.5 µg/mL,,,,
COc1ccc(-n2nnnc2Nc2ccc(F)cc2)cc1,512 µg/mL,32 µg/mL,,,,,
COc1ccc(Nc2nnnn2-c2ccc(Cl)cc2)cc1,128 µg/mL,8 µg/mL,,2,2,2,2
COc1ccc(Nc2nnnn2-c2cccc(F)c2)cc1,256 µg/mL,16 µg/mL,,,,,
CO[C@H]1/C=C/O[C@@]2(C)Oc3c(C)c(O)c4c(O)c(c(/C=N/N5CCN(C)CC5)c(O)c4c3C2=O)NC(=O)/C(C)=C\C=C\[C@H](C)[C@H](O)[C@@H](C)[C@@H](O)[C@@H](C)[C@H](OC(C)=O)[C@@H]1C [RIFAMPIN],1 µg/mL,32 µg/mL,50 µg/mL,,,,
COc1ccc(Nc2nnnn2-c2ccccc2F)cc1,,16 µg/mL,,,,,
COc1ccc(NC(=S)Nc2cccc(F)c2)cc1,,,100 µg/mL,,,,
COc1ccc(NC(S)=Nc2ccc(F)cc2)cc1,,,100 µg/mL,,,,
COc1ccc(NC(=S)Nc2ccc(Br)cc2)cc1,,,> 100 µg/mL,,,,
COc1ccc(-n2nnnc2Nc2ccccc2Br)cc1,512 µg/mL,64 µg/mL,,,,,
COc1ccc(NC(=S)Nc2ccccc2Br)cc1,,,50 µg/mL,,,,
CC[C@@H](CO)NCCN[C@@H](CC)CO [ETHAMBUTOL],2 µg/mL,32 µg/mL,50 µg/mL,,,,
COc1ccc(NC(=S)Nc2cccc(Br)c2)cc1,,,50 µg/mL,,,,
COc1ccc(Nc2nnnn2-c2ccccc2Cl)cc1,128 µg/mL,8 µg/mL,,2,2,2,2
COc1ccc(Nc2nnnn2-c2ccc(F)cc2)cc1,128 µg/mL,8 µg/mL,,2,2,2,2
COc1ccc(Nc2nnnn2-c2ccc(Br)cc2)cc1,256 µg/mL,16 µg/mL,,,,,
COc1ccc(NC(=S)Nc2ccccc2F)cc1,,,100 µg/mL,,,,
COc1ccc(-n2nnnc2Nc2cccc(Cl)c2)cc1,256 µg/mL,32 µg/mL,,,,,
COc1ccc(Nc2nnnn2-c2ccccc2Br)cc1,256 µg/mL,16 µg/mL,,,,,
COc1ccc(-n2nnnc2Nc2cccc(F)c2)cc1,256 µg/mL,8 µg/mL,,2,2,2,2
CN[C@@H]1[C@H](O[C@H]2[C@H](O[C@H]3[C@H](O)[C@@H](O)[C@H](N=C(N)N)[C@@H](O)[C@@H]3N=C(N)N)O[C@@H](C)[C@]2(O)C=O)O[C@@H](CO)[C@H](O)[C@H]1O [STREPTOMYCIN],1 µg/mL,16 µg/mL,25 µg/mL,,,,
COc1ccc(NC(=S)Nc2cccc(Cl)c2)cc1,,,100 µg/mL,,,,
COc1ccc(-n2nnnc2Nc2ccccc2F)cc1,,16 µg/mL,,,,,
COc1ccc(NC(=S)Nc2ccccc2Cl)cc1,,,50 µg/mL,,,,
COc1ccc(NC(=S)Nc2ccc(Cl)cc2)cc1,,,50 µg/mL,,,,
COc1ccc(-n2nnnc2Nc2ccccc2Cl)cc1,256 µg/mL,8 µg/mL,,2,2,2,2
COc1ccc(Nc2nnnn2-c2cccc(Cl)c2)cc1,128 µg/mL,8 µg/mL,,2,2,2,2
COc1ccc(Nc2nnnn2-c2cccc(Br)c2)cc1,256 µg/mL,16 µg/mL,,,,,

# From ChEMBL document CHEMBL4680121, “Development of (4-methoxyphenyl)-1H-tetrazol-5-amine regioisomers as a new class of selective antitubercular agents” (Eur J Med Chem, 2020)
